How the values were obtained:
[1] = test system: Human immunodeficiency virus 2; assay: Antiviral activity against HIV2 ROD infected in human MT4 cells assessed as protection against virus-induced cytopathic effect incubated for 5 days by MTT assay; details: Human immunodeficiency virus 2, ISOLATE ROD, MT4, 120 h
[2] = test system: Human immunodeficiency virus 1; assay: Antiviral activity against wild type HIV1 3B infected in human MT4 cells assessed as protection against virus-induced cytopathic effect incubated for 5 days by MTT assay; assay type: functional, organism-based; details: Human immunodeficiency virus 1, 3B, MT4, 120 h
Method in brief: (§1)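 MT-4 cells (exponentially growing, resuspended at 6 × 10⁵ cells/mL) were seeded onto serial five-fold compound dilutions and infected with 100–300 CCID₅₀ virus stock, or given medium only (mock). Viability was read by MTT at 540 and 690 nm five days after infection, using the median OD of three wells. EC₅₀ is 50% protection from viral cytopathicity. CC₅₀ is 50% loss of viability in mock-infected cells.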

MT4 = assay: Cytotoxicity against mock-infected human MT4 cells assessed as reduction in cell viability measured after 5 days by MTT assay; assay type: functional; details: MT4, 120 h, time 5 day
Method in brief: as §1

[3] = test system: Human immunodeficiency virus 1; assay: Antiviral activity against HIV1 RES056 infected in human MT4 cells assessed as protection against virus-induced cytopathic effect incubated for 5 days by MTT assay; assay type: functional, organism-based; details: Human immunodeficiency virus 1, RES056, MT4, 120 h
Method in brief: as §1

[4] = biological target: Human immunodeficiency virus type 1 reverse transcriptase (Human immunodeficiency virus 1, UniProt Q72547); assay: Inhibition of wild type HIV1 Reverse transcriptase RNase H expressed in Escherichia coli using 5'-UUUUUUUUUAGGAUACAUAUGGUUAAAGU-3' oligonucleotide as substrate and DNA21P as primer in presence of [gamma32P]-ATP by PAGE analysis
Method in brief: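 Wild-type HIV-1 BH10 RT was expressed in E. coli and purified. RNase H activity was measured on a 31-nt RNA, 5′-³²P-labelled, annealed to a 21-nt DNA (31T/21P). Cleaved substrate was quantified without inhibitor (5% DMSO) and with compound over 0.2–100 µM. IC₅₀ values were taken from dose-response curves.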

[5] = biological target: Human immunodeficiency virus type 1 reverse transcriptase (Human immunodeficiency virus 1) (UniProt Q72547); assay: Inhibition of wild type HIV1 Reverse transcriptase RNase H expressed in Escherichia coli at 100 uM using 5'-UUUUUUUUUAGGAUACAUAUGGUUAAAGU-3' oligonucleotide as substrate and DNA21P as primer in presence of [gamma32P]-ATP by PAGE analysis relative to control
[6] = biological target: Human immunodeficiency virus type 1 reverse transcriptase (Human immunodeficiency virus 1) (UniProt Q72547); assay: Inhibition of wild type HIV1 Reverse transcriptase RNase H expressed in Escherichia coli at 50 uM using 5'-UUUUUUUUUAGGAUACAUAUGGUUAAAGU-3' oligonucleotide as substrate and DNA21P as primer in presence of [gamma32P]-ATP by PAGE analysis relative to control

IC50 [4] [µM] | inhibition [5] [%] | inhibition [6] [%] | Structure (SMILES) | EC50 [1] [µM] | EC50 [2] [µM] | CC50 (MT4) [µM] | EC50 [3] [µM]
– | – | – | COC(=O)c1cc(NC(=O)c2cc3cc([N+](=O)[O-])c(O)c(C)c3oc2=O)ccc1O | > 182 | > 182 | 182 | –
9.9 | – | – | Cc1c(O)c([N+](=O)[O-])cc2cc(C(=O)Nc3ccc(O)c(C(=O)O)c3)c(=O)oc12 | 121 | 121 | > 312 | 113
68.5 | – | – | O=C(c1cc2cc([N+](=O)[O-])c(O)c(O)c2oc1=O)N1CCCN(S(=O)(=O)c2ccc3ccncc3c2)CC1 | > 231 | 82.7 | > 231 | 123
– | – | – | Cc1c(O)c([N+](=O)[O-])cc2cc(C(=O)NC3CCN(C(=O)c4ccc([N+](=O)[O-])cc4)CC3)c(=O)oc12 | > 251 | > 251 | > 251 | –
– | – | – | Cc1c(O)c([N+](=O)[O-])cc2cc(C(=O)Nc3ccc(F)cc3)c(=O)oc12 | > 6.5 | > 6.5 | 6.5 | –
– | – | – | Cc1c(O)c([N+](=O)[O-])cc2cc(C(=O)NC3CCN(Cc4ccc(F)cc4)CC3)c(=O)oc12 | > 42.6 | > 42.6 | 42.6 | –
– | – | – | N#Cc1ccc(CN2CCC(NC(=O)c3cc4cc([N+](=O)[O-])c(O)c(O)c4oc3=O)CC2)cc1 | > 269 | 160 | > 269 | –
> 100 | 28.6 | – | Cc1c(O)c([N+](=O)[O-])cc2cc(C(=O)Nc3cccc(F)c3)c(=O)oc12 | > 12.5 | > 12.5 | 12.5 | –
> 50 | 62.9 | < 10 | Cc1c(O)c([N+](=O)[O-])cc2cc(C(=O)NC3CCN(Cc4cccc(Br)c4)CC3)c(=O)oc12 | > 14.7 | > 14.7 | 14.7 | –
– | – | – | Cc1c(O)c([N+](=O)[O-])cc2cc(C(=O)NC3CCN(C(=O)N(C)C)CC3)c(=O)oc12 | > 19.9 | > 19.9 | 19.9 | –
> 50 | 72.5 | < 10 | O=C(Nc1ccc(F)cc1)c1cc2cc([N+](=O)[O-])c(O)c(O)c2oc1=O | > 200 | > 200 | 200 | –
– | – | – | Cc1c(O)c([N+](=O)[O-])cc2cc(C(=O)NC3CCN(Cc4cccc(Cl)c4)CC3)c(=O)oc12 | – | > 9.38 | 9.37 | –
> 100 | 47.4 | – | O=C(NC1CCN(Cc2ccc(Br)cc2)CC1)c1cc2cc([N+](=O)[O-])c(O)c(O)c2oc1=O | > 112 | > 112 | 112 | –
– | – | – | Cc1c(O)c([N+](=O)[O-])cc2cc(C(=O)NCc3ccc(F)cc3Cl)c(=O)oc12 | > 32.5 | > 32.5 | 32.5 | –
> 50 | 72.5 | < 10 | O=C(NC1CCN(Cc2cccc(Cl)c2)CC1)c1cc2cc([N+](=O)[O-])c(O)c(O)c2oc1=O | > 143 | > 143 | 143 | –
> 50 | 87.2 | 37.1 | Cc1c(O)c([N+](=O)[O-])cc2cc(C(=O)NC3CCN(Cc4ccc(C(N)=O)cc4)CC3)c(=O)oc12 | > 260 | 138 | > 260 | –
– | – | – | Cc1c(O)c([N+](=O)[O-])cc2cc(C(=O)NC3CCN(S(=O)(=O)N(C)C)CC3)c(=O)oc12 | > 50.8 | > 50.8 | 50.8 | –
– | – | – | Cc1c(O)c([N+](=O)[O-])cc2cc(C(=O)NC3CCN(Cc4ccc(Br)cc4)CC3)c(=O)oc12 | > 72.3 | > 72.3 | 72.3 | –
– | – | – | Cc1c(O)c([N+](=O)[O-])cc2cc(C(=O)Nc3ccccc3F)c(=O)oc12 | > 10.7 | > 10.7 | 10.7 | –

IC50 [4] [µM] | inhibition [5] [%] | inhibition [6] [%] | Structure (SMILES) | EC50 [1] [µM] | EC50 [2] [µM] | CC50 (MT4) [µM] | EC50 [3] [µM]
> 50 | 57.4 | 32.4 | O=C(NC1CCN(Cc2cccc(Br)c2)CC1)c1cc2cc([N+](=O)[O-])c(O)c(O)c2oc1=O | > 153 | > 153 | 153 | –
– | – | – | Cc1c(O)c([N+](=O)[O-])cc2cc(C(=O)NC3CCN(Cc4ccccc4)CC3)c(=O)oc12 | > 7.8 | > 7.8 | 7.8 | –
> 50 | 57.7 | – | O=C(NC1CCN(Cc2cccc(F)c2)CC1)c1cc2cc([N+](=O)[O-])c(O)c(O)c2oc1=O | > 220 | 210 | > 220 | –
8.4 | – | 31.8 | O=C(NC1CCN(Cc2ccc(Cl)cc2)CC1)c1cc2cc([N+](=O)[O-])c(O)c(O)c2oc1=O | > 21.7 | > 21.7 | 21.7 | –
> 50 | 68.6 | < 10 | O=C(NCc1ccc(F)cc1Cl)c1cc2cc([N+](=O)[O-])c(O)c(O)c2oc1=O | > 266 | 46.1 | 266 | –
45.2 | – | – | Cc1c(O)c([N+](=O)[O-])cc2cc(C(=O)NC3CCN(Cc4cccc(F)c4)CC3)c(=O)oc12 | > 50.5 | > 50.5 | 50.5 | –
– | – | – | Cc1c(O)c([N+](=O)[O-])cc2cc(C(=O)NCc3cccc(F)c3)c(=O)oc12 | > 47.5 | > 47.5 | 47.5 | –
– | – | – | Cc1ccc(CN2CCC(NC(=O)c3cc4cc([N+](=O)[O-])c(O)c(C)c4oc3=O)CC2)cc1 | > 276 | > 276 | > 276 | –
> 100 | 48 | – | O=C(NCc1ccc(F)cc1)c1cc2cc([N+](=O)[O-])c(O)c(O)c2oc1=O | > 272 | > 272 | 272 | –
> 100 | 38.7 | – | Cc1c(O)c([N+](=O)[O-])cc2cc(C(=O)NCc3ccccc3F)c(=O)oc12 | > 45 | > 45 | 45 | –
– | – | – | O=C(NCc1cccc(F)c1)c1cc2cc([N+](=O)[O-])c(O)c(O)c2oc1=O | > 228 | > 228 | 228 | –
– | – | – | Cc1c(O)c([N+](=O)[O-])cc2cc(C(=O)NCc3ccc(F)cc3)c(=O)oc12 | > 44 | > 44 | 44 | –
– | – | – | Cc1c(O)c([N+](=O)[O-])cc2cc(C(=O)NC3CCN(Cc4ccc([N+](=O)[O-])cc4)CC3)c(=O)oc12 | > 259 | 234 | > 264 | –
– | – | – | O=C(NCc1ccccc1F)c1cc2cc([N+](=O)[O-])c(O)c(O)c2oc1=O | > 259 | > 259 | 259 | –
> 50 | 72.1 | < 10 | Cc1cccc(CN2CCC(NC(=O)c3cc4cc([N+](=O)[O-])c(O)c(C)c4oc3=O)CC2)c1 | > 3.88 | > 3.88 | 3.88 | –
> 100 | 23.8 | – | Cc1c(O)c([N+](=O)[O-])cc2cc(C(=O)NC3CCN(Cc4ccc(Cl)cc4)CC3)c(=O)oc12 | 148 | 167 | > 264 | –
> 50 | 78 | 12 | O=C(Nc1ccc(F)cc1F)c1cc2cc([N+](=O)[O-])c(O)c(O)c2oc1=O | > 330 | 237 | > 330 | –
– | – | – | O=C(NC1CCN(Cc2ccc([N+](=O)[O-])cc2)CC1)c1cc2cc([N+](=O)[O-])c(O)c(O)c2oc1=O | > 101 | > 101 | > 217 | –
